Three molecules from ChEMBL document CHEMBL4052607 (J Med Chem, 2017) can be followed below.

Test [1] has as its target T1, D(2) dopamine receptor (Homo sapiens, UniProt P14416). Put plainly: Displacement of [3H]N-methylspiperone from human D2L receptor expressed in HEK293 cell membranes after 1 hr by liquid scintillation counting analysis. An outline of the steps: (§1)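 Membranes from HEK293 cells stably expressing hD2R (long) or hD3R, 10 μg protein per tube, were incubated with 0.4 nM [3H]N-methylspiperone in EBSS with 0.2 mM sodium metabisulfite. Compound was tested over 13 half-log steps, 10 μM to 10 pM, in triplicate for 1 h at RT. Nonspecific binding was set with 10 μM (+)-butaclamol. Bound ligand was collected on PEI-soaked GF/B filters and counted by scintillation. Ki came from Cheng-Prusoff, at least 3 experiments.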
For orientation: In a radioligand displacement assay an active substance lowers the binding of a labelled ligand.

Test [2] has as its target T1, D(2) dopamine receptor. Briefly: Antagonist activity at D2 long receptor (unknown origin) expressed in CHOK1 cells assessed as inhibition of dopamine induced beta-arrestin recruitment after 90 mins by DiscoveRx PathHunter assay. The class given is cell-based. For orientation: Recruitment of arrestin is a read-out of receptor activation apart from second messengers.

The species named for the next test is Homo sapiens. Briefly: Selectivity ratio of Ki for human D2 receptor to Ki for human D3 receptor. An outline of the steps:
as §1

Test [3] concerns the target T2, D(3) dopamine receptor (Homo sapiens, UniProt P35462). Briefly: Displacement of [3H]N-methylspiperone from human D3 receptor expressed in HEK293 cell membranes after 1 hr by liquid scintillation counting analysis.
The target in test [4] is T2, D(3) dopamine receptor.
Test [5] deals with T1, D(2) dopamine receptor. Put plainly: Agonist activity at D2 long receptor (unknown origin) expressed in CHOK1 cells assessed as beta-arrestin recruitment up to 30 uM after 90 mins by DiscoveRx PathHunter assay. The class given is cell-based. An outline of the steps:
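Agonist mode in CHO-K1 cells expressing D2R long isoform fused to a β-galactosidase fragment, with β-arrestin-2 carrying the complementary fragment. Compound in PBS plus 0.2 μM sodium metabisulfite was preincubated 90 min at 37°C. PathHunter reagent was then added for 30 min at RT and luminescence read. RLU were normalized to the response at maximal dopamine.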

Active and inactive are the calls of the source. The calls are words filed in the database; no cut-off is given here.

T1 sequence (P14416 whole entry): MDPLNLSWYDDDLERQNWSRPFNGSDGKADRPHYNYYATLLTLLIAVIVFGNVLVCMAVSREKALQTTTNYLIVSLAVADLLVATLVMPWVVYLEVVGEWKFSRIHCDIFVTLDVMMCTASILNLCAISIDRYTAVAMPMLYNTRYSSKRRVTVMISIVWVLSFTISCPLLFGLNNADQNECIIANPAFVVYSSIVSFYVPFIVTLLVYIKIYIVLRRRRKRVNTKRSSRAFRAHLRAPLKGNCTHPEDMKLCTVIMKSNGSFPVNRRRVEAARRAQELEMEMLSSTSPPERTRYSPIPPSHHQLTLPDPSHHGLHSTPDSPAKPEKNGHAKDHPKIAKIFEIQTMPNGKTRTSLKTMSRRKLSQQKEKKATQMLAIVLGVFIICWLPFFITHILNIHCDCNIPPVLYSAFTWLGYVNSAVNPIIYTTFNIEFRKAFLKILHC
T2 sequence (P35462 whole entry): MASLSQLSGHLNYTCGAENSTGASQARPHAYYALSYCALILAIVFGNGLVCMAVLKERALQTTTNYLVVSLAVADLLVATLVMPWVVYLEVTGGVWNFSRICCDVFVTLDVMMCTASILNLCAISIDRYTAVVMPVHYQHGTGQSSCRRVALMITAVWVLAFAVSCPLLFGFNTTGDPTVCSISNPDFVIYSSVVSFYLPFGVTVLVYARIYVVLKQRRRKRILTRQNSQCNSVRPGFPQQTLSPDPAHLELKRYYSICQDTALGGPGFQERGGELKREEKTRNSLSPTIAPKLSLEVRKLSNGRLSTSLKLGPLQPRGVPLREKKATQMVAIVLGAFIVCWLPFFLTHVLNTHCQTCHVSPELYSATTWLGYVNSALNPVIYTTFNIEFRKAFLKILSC

By Ki is commonly meant a dissociation constant, usually derived from enzyme kinetics or from competition with a known ligand. Low values mean tighter binding, high ones weaker binding. By Kb is commonly meant the affinity of an antagonist, worked out from how it opposes an agonist. The term pKb denotes the Kb on a negative log10 scale, so that one unit is a factor of ten. With `N#Cc1ccc2c(c1)CNCC2`, the Ki is 11.4 µM at D(2) dopamine receptor [1] and 1.52 µM at D(3) dopamine receptor [3]. Also, the Kb at D(2) dopamine receptor [2] stood at 4.27 µM. Besides, the pKb worked out at 5.37 at D(2) dopamine receptor [2] and 5.49 at D(3) dopamine receptor [4]. Further, the Ratio Ki in the test filed under Homo sapiens was found to be 7.5. The outcome at D(2) dopamine receptor [5] was inactive.

With `N#Cc1ccc2c(c1)CCN(CC[C@H]1CC[C@H](NC(=O)c3ccnc4ccccc34)CC1)C2`, the result on D(2) dopamine receptor [5] was inactive.

For the molecule `N#Cc1cccc(N2CCNCC2)c1`, the Ki came out at 4.89 µM at D(2) dopamine receptor [1] and 0.581 µM on D(3) dopamine receptor [3]. For the same molecule, the antagonist dissociation constant (Kb) on D(2) dopamine receptor [2] was 2.09 µM. Moreover, the negative logarithm of the Kb (pKb) stood at 5.68 on D(2) dopamine receptor [2] and 5.42 on D(3) dopamine receptor [4]. Moreover, the Ratio Ki in the test filed under Homo sapiens is 8.4. Moreover, at D(2) dopamine receptor [5], the outcome was inactive.
